Measured values published in ChEMBL document CHEMBL4330076, “Quinazolin-2,4-dione-Based Hydroxamic Acids as Selective Histone Deacetylase-6 Inhibitors for Treatment of Non-Small Cell Lung Cancer” (J Med Chem, 2019).

Experiments:
[1] = Ratio of drug uptake in C57BL/6 mouse lung at 40 mg/kg, po administered via gavage co-administered with paclitaxel at 10 mg/kg, ip by LC-MS/MS analysis to drug uptake in C57BL/6 mouse lung at 40 mg/kg, po administered via gavage by LC-MS/MS analysis; type: ADME, organism-based; conditions: in vivo
[2] = test system: Lewis lung carcinoma cell line; assay: Induction of apoptosis in mouse LL/2 cells assessed as early apoptotic cells at 4 uM after 24 hrs in presence of paclitaxel by Annexin V/propidium iodide staining-based flow cytometric analysis (reference value: 1.8%); type: functional
[3] = target: T1, Protein deacetylase HDAC6 (Homo sapiens, UniProt Q9UBN7); assay: Competitive inhibition of human HDAC6 CD2 expressed in Escherichia coli BL21 (RIL) using Boc-Lys (Ac)-AMC as substrate preincubated for 10 mins followed by substrate addition and measured after 30 mins by fluorescence assay
T1 sequence (Q9UBN7 whole entry): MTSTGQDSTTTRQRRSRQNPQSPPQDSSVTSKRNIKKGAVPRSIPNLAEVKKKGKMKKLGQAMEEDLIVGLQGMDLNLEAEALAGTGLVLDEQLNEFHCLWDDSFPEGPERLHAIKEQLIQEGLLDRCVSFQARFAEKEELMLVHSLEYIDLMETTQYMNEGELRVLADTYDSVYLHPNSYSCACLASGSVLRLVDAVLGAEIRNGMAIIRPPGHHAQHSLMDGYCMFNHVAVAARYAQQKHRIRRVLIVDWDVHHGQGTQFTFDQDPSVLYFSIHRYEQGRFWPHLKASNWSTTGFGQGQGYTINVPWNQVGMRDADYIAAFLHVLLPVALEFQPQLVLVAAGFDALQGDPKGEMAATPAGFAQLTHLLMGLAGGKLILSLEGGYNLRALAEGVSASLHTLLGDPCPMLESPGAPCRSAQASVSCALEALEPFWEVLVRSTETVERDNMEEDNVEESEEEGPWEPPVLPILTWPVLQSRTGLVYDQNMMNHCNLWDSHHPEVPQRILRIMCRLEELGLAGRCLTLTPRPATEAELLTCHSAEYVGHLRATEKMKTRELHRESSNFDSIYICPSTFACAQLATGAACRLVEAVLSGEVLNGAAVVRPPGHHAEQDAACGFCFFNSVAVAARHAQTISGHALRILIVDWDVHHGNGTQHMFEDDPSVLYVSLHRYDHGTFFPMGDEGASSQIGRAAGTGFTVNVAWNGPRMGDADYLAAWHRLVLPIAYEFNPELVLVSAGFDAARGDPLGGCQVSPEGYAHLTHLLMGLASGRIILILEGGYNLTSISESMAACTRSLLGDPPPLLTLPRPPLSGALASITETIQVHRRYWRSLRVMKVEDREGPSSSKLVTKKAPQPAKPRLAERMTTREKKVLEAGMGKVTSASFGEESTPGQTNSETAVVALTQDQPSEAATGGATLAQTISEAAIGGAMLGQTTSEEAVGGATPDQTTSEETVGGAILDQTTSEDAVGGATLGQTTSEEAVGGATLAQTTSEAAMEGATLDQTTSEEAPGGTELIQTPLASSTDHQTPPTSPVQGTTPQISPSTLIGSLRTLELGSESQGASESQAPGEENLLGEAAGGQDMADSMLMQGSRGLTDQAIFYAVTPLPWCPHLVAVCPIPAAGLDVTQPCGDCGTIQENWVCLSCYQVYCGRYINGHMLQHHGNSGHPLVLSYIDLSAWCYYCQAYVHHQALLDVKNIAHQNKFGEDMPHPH

A549 [4] = assay: Induction of apoptosis in human A549 cells assessed as early apoptotic cells at 4 uM after 24 hrs by Annexin V/propidium iodide staining-based flow cytometric analysis (reference value: 1.2%); type: functional
A549 [5] = assay: Induction of apoptosis in human A549 cells assessed as late apoptotic cells at 4 uM after 24 hrs by Annexin V/propidium iodide staining-based flow cytometric analysis (reference value: 1.6%); type: functional
[6] = Drug uptake in C57BL/6 mouse liver at 40 mg/kg, po administered via gavage co-administered with paclitaxel at 10 mg/kg, ip by LC-MS/MS analysis; type: ADME, organism-based; conditions: in vivo
[7] = test system: Lewis lung carcinoma cell line; assay: Antitumor activity against mouse LL/2 cells implanted in C57BL/6 mouse assessed as tumor growth inhibition at 20 mg/kg, po qd administered for 21 consecutive days co-administered with paclitaxel at 10 mg/kg, ip qd administered for 5 days relative to control; type: functional
[8] = Drug metabolism in C57BL/6 mouse liver assessed as hydrolysis metabolite formation at 40 mg/kg, po administered via gavage by LC-MS/MS analysis; type: ADME, organism-based; conditions: in vivo
[9] = test system: Lewis lung carcinoma cell line; assay: Cytotoxicity against mouse LL/2 cells at 4 uM after 72 hrs in presence of paclitaxel by MTT assay relative to control; type: functional
Method in brief: (§1)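 Mouse LL/2 cells treated with inhibitor alone or combined with paclitaxel for 3 days. Viability measured by MTT assay relative to untreated control.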

[10] = test system: Lewis lung carcinoma cell line; assay: Induction of apoptosis in mouse LL/2 cells assessed as late apoptotic cells at 4 uM after 24 hrs in presence of paclitaxel by Annexin V/propidium iodide staining-based flow cytometric analysis (reference value: 8.7%); type: functional
[11] = AUC (0 to 24 hrs) in C57BL/6 mouse liver at 40 mg/kg, po administered via gavage by LC-MS/MS analysis; type: ADME, organism-based; parameters: dose 40 mg/kg, time < 24 hr, route oral; conditions: in vivo
A549 [12] = assay: Induction of apoptosis in human A549 cells assessed as necrotic cells at 4 uM after 24 hrs by Annexin V/propidium iodide staining-based flow cytometric analysis (reference value: 1.1%); type: functional
[13] = test system: Lewis lung carcinoma cell line; assay: Induction of apoptosis in mouse LL/2 cells assessed as necrotic cells at 4 uM after 24 hrs in presence of paclitaxel by Annexin V/propidium iodide staining-based flow cytometric analysis (reference value: 7.3%); type: functional
[14] = AUC (0 to 24 hrs) in C57BL/6 mouse lung at 40 mg/kg, po administered via gavage by LC-MS/MS analysis; type: ADME, organism-based; parameters: time < 24 hr, dose 40 mg/kg, route oral; conditions: in vivo
[15] = test system: Lewis lung carcinoma cell line; assay: Potentiation of paclitaxel-induced cytotoxicity in mouse LL/2 cells assessed as combination index up to 10 uM after 72 hrs by Chou-Talalay method; type: functional
[16] = test system: Lewis lung carcinoma cell line; assay: Induction of apoptosis in mouse LL/2 cells assessed as early apoptotic cells at 4 uM after 24 hrs by Annexin V/propidium iodide staining-based flow cytometric analysis (reference value: 1.8%); type: functional
[17] = Drug metabolism in C57BL/6 mouse lung assessed as hydrolysis metabolite formation at 40 mg/kg, po administered via gavage by LC-MS/MS analysis; type: ADME, organism-based; conditions: in vivo
[18] = test system: Lewis lung carcinoma cell line; assay: Induction of apoptosis in mouse LL/2 cells assessed as necrotic cells at 4 uM after 24 hrs by Annexin V/propidium iodide staining-based flow cytometric analysis (reference value: 7.3%); type: functional
[19] = test system: Lewis lung carcinoma cell line; assay: Induction of apoptosis in mouse LL/2 cells assessed as viable cells at 4 uM after 24 hrs by Annexin V/propidium iodide staining-based flow cytometric analysis (reference value: 82.3%); type: functional
[20] = Drug metabolism in C57BL/6 mouse liver assessed as hydroxylated metabolite formation at 40 mg/kg, po administered via gavage by LC-MS/MS analysis; type: ADME, organism-based; conditions: in vivo
[21] = test system: Lewis lung carcinoma cell line; assay: Cytotoxicity against mouse LL/2 cells at 4 uM after 72 hrs by MTT assay relative to control; type: functional; method in brief: as §1

O=C(NO)c1ccc(Cn2c(=O)n(CCc3ccccc3)c(=O)c3ccccc32)cc1
Ratio [1]: 1.6 | Activity [2]: 8.8% | Ki [3]: 3.7 nM | Activity (A549 [4]): 1.3% | Activity (A549 [5]): 0.7% | Drug uptake [6]: 719 ng/g | TGI [7]: 67.5% | Drug metabolism [8]: Metabolite_Detected | Activity [9]: 80 - 90% | Activity [10]: 21.2% | AUC [11]: 6395 ng·h/g | Activity (A549 [12]): 0.7% | Activity [13]: 5.3% | AUC [14]: 1335 ng·h/g | CI [15]: <1 | Activity [16]: 1.5% | Drug metabolism [17]: Metabolite_Detected | Activity [18]: 2.3% | Activity [19]: 85.8% | Drug metabolism [20]: Metabolite_Notdetected | Activity [21]: 10%
